In ChEMBL document CHEMBL1152987, “Emergence of the quinolone resistance-mediating gene aac(6')-Ib-cr in extended-spectrum-beta-lactamase-producing Klebsiella isolates collected in Slovenia between 2000 and 2005” (2007):

Experiments:
Format in all cases: functional
[1] = system: Klebsiella; assay: Antimicrobial activity against extended-spectrum-beta-lactamase-producing Klebsiella transconjugant TK2 isolate expressing quinolone resistance-mediating gene aac(6')-Ib-cr by Etest
Procedure, shortened: (§1)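 Transconjugants came from broth-free matings of Klebsiella donors with E. coli J53 Azr on brain heart infusion agar. Selection was for 24 h at 37°C on LB agar with sodium azide 150 μg/ml plus ampicillin 100, tetracycline 10, trimethoprim 25 or chloramphenicol 30 μg/ml, then replica plating ± ciprofloxacin 0.01 μg/ml. MICs were read by Etest per the manufacturer's instructions.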

[2] = system: Klebsiella; assay: Antimicrobial activity against extended-spectrum-beta-lactamase-producing Klebsiella transconjugant TK14 isolate expressing quinolone resistance-mediating gene aac(6')-Ib-cr by Etest; procedure, shortened: as §1
[3] = system: Klebsiella; assay: Antimicrobial activity against extended-spectrum-beta-lactamase-producing Klebsiella transconjugant TK16 isolate expressing quinolone resistance-mediating gene aac(6')-Ib-cr by Etest; procedure, shortened: as §1
[4] = system: Klebsiella; assay: Antimicrobial activity against extended-spectrum-beta-lactamase-producing Klebsiella transconjugant TK10 isolate expressing quinolone resistance-mediating gene aac(6')-Ib-cr by Etest; procedure, shortened: as §1
[5] = system: Klebsiella; assay: Antimicrobial activity against extended-spectrum-beta-lactamase-producing Klebsiella transconjugant TK25 isolate expressing quinolone resistance-mediating gene aac(6')-Ib-cr by Etest; procedure, shortened: as §1
[6] = system: Klebsiella; assay: Antimicrobial activity against extended-spectrum-beta-lactamase-producing Klebsiella transconjugant TK24 isolate expressing quinolone resistance-mediating gene aac(6')-Ib-cr by Etest; procedure, shortened: as §1
[7] = system: Klebsiella; assay: Antimicrobial activity against extended-spectrum-beta-lactamase-producing Klebsiella transconjugant TK6 isolate expressing quinolone resistance-mediating gene aac(6')-Ib-cr by Etest; procedure, shortened: as §1
[8] = system: Klebsiella; assay: Antimicrobial activity against extended-spectrum-beta-lactamase-producing Klebsiella transconjugant TK5 isolate expressing quinolone resistance-mediating gene aac(6')-Ib-cr by Etest; procedure, shortened: as §1
[9] = system: Klebsiella; assay: Antimicrobial activity against extended-spectrum-beta-lactamase-producing Klebsiella transconjugant TK9 isolate expressing quinolone resistance-mediating gene aac(6')-Ib-cr by Etest; procedure, shortened: as §1
[10] = system: Klebsiella; assay: Antimicrobial activity against extended-spectrum-beta-lactamase-producing Klebsiella transconjugant TK4 isolate expressing quinolone resistance-mediating gene aac(6')-Ib-cr by Etest; procedure, shortened: as §1
[11] = system: Klebsiella; assay: Antimicrobial activity against extended-spectrum-beta-lactamase-producing Klebsiella transconjugant TK7 isolate expressing quinolone resistance-mediating gene aac(6')-Ib-cr by Etest; procedure, shortened: as §1
[12] = system: Klebsiella; assay: Antimicrobial activity against extended-spectrum-beta-lactamase-producing Klebsiella transconjugant TK20 isolate expressing quinolone resistance-mediating gene aac(6')-Ib-cr by Etest; procedure, shortened: as §1
[13] = system: Klebsiella; assay: Antimicrobial activity against extended-spectrum-beta-lactamase-producing Klebsiella transconjugant TK11 isolate expressing quinolone resistance-mediating gene aac(6')-Ib-cr by Etest; procedure, shortened: as §1
[14] = system: Klebsiella; assay: Antimicrobial activity against extended-spectrum-beta-lactamase-producing Klebsiella transconjugant TK23 isolate expressing quinolone resistance-mediating gene aac(6')-Ib-cr by Etest; procedure, shortened: as §1
[15] = system: Klebsiella; assay: Antimicrobial activity against extended-spectrum-beta-lactamase-producing Klebsiella transconjugant TK3 isolate expressing quinolone resistance-mediating gene aac(6')-Ib-cr by Etest; procedure, shortened: as §1
[16] = system: Klebsiella; assay: Antimicrobial activity against extended-spectrum-beta-lactamase-producing Klebsiella transconjugant TK22 isolate expressing quinolone resistance-mediating gene aac(6')-Ib-cr by Etest; procedure, shortened: as §1
[17] = system: Klebsiella; assay: Antimicrobial activity against extended-spectrum-beta-lactamase-producing Klebsiella transconjugant TK1 isolate expressing quinolone resistance-mediating gene aac(6')-Ib-cr by Etest; procedure, shortened: as §1
[18] = system: Klebsiella; assay: Antimicrobial activity against extended-spectrum-beta-lactamase-producing Klebsiella transconjugant TK8 isolate expressing quinolone resistance-mediating gene aac(6')-Ib-cr by Etest; procedure, shortened: as §1
[19] = system: Klebsiella; assay: Antimicrobial activity against extended-spectrum-beta-lactamase-producing Klebsiella transconjugant TK19 isolate expressing quinolone resistance-mediating gene aac(6')-Ib-cr by Etest; procedure, shortened: as §1
[20] = system: Klebsiella; assay: Antimicrobial activity against extended-spectrum-beta-lactamase-producing Klebsiella transconjugant TK17 isolate expressing quinolone resistance-mediating gene aac(6')-Ib-cr by Etest; procedure, shortened: as §1
[21] = system: Klebsiella; assay: Antimicrobial activity against extended-spectrum-beta-lactamase-producing Klebsiella transconjugant TK13 isolate expressing quinolone resistance-mediating gene aac(6')-Ib-cr by Etest; procedure, shortened: as §1
[22] = system: Klebsiella; assay: Antimicrobial activity against extended-spectrum-beta-lactamase-producing Klebsiella transconjugant TK21 isolate expressing quinolone resistance-mediating gene aac(6')-Ib-cr by Etest; procedure, shortened: as §1
[23] = system: Klebsiella; assay: Antimicrobial activity against extended-spectrum-beta-lactamase-producing Klebsiella transconjugant TK12 isolate expressing quinolone resistance-mediating gene aac(6')-Ib-cr by Etest; procedure, shortened: as §1
[24] = system: Klebsiella; assay: Antimicrobial activity against extended-spectrum-beta-lactamase-producing Klebsiella transconjugant TK18 isolate expressing quinolone resistance-mediating gene aac(6')-Ib-cr by Etest; procedure, shortened: as §1
[25] = system: Klebsiella; assay: Antimicrobial activity against extended-spectrum-beta-lactamase-producing Klebsiella transconjugant TK15 isolate expressing quinolone resistance-mediating gene aac(6')-Ib-cr by Etest; procedure, shortened: as §1

Measured: MIC

O=C(O)c1cn(C2CC2)c2cc(N3CCNCC3)c(F)cc2c1=O [CIPROFLOXACIN]
0.125 µg/mL: [1] | [2] | [3] | [4] | [5] | [6] | [7] | [8] | [9] | [10] | [11] | [12] | [13] | [14] | [15] | [16] | [17] | [18] | [19] | [20] | [21] | [22] | [23] | [24] | [25]
